According to BindingDB's records for doi:10.1021/acs.jnatprod.5b00637 (University of Eastern Piedmont, 2016):

Biological target: Signal transducer and activator of transcription 3 (Homo sapiens, UniProt P40763)
Experiment: Inhibition of IFN gamma-induced STAT3 (unknown origin) activation in HeLa-STAT3-Luc cells after 6 hrs by luciferase reporter gene assay
Summary of the method: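 HeLa-STAT3-Luc reporter cells (15 × 10⁴ cells/mL, DMEM with 10% FBS, 37 °C, 5% CO2) were preincubated with the compounds at rising concentrations, then stimulated with IFNγ for 6 h. Lysate luciferase is expressed as percent inhibition, with IFNγ-induced activity set as 100%.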

Signal transducer and activator of transcription 3, sequence (P40763 whole entry): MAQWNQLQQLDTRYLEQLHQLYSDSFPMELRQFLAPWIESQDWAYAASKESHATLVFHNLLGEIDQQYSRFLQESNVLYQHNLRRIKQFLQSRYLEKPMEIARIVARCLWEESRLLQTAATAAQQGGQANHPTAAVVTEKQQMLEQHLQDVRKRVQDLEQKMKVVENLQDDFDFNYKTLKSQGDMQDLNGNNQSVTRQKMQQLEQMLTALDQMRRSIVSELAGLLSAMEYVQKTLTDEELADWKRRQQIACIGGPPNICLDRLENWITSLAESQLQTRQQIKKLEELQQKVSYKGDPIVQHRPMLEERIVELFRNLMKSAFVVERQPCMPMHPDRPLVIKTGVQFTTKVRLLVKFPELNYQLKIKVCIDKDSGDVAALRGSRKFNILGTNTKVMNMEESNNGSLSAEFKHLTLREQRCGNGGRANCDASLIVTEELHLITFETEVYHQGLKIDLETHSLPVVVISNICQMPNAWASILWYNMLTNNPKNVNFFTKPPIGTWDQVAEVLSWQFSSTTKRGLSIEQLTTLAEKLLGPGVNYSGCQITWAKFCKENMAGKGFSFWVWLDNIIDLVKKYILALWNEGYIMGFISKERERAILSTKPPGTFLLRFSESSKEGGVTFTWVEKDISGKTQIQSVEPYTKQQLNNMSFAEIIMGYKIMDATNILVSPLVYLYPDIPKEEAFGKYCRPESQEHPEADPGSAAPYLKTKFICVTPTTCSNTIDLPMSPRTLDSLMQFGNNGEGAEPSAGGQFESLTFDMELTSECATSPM

- IC50: 14.2 µM
Compound: CC(C)=CC(=O)C[C@H](C)c1ccc(C)cc1 [(+)-(S)-ar-turmerone]
